≈ marks a conversion by molar mass, not a printed value.
How the values were obtained:
Staphylococcus aureus [1] = assay: Antibacterial activity against methicillin-resistant Staphylococcus aureus EMRSA-15 after 20 hrs by broth microdilution method; format: functional; settings: EMRSA-15, 20 h
Procedure, shortened: (§1)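 Broth microdilution in Tryptic Soy Broth; growth read as OD600 after 20 h. MIC taken as the lowest drug concentration giving OD600 below 0.1. Run in triplicate.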

Enterococcus faecalis [2] = assay: Antibacterial activity against vancomycin-resistant Enterococcus faecalis NCTC 12201 after 20 hrs by broth microdilution method; format: functional; settings: NCTC 12201, 20 h; procedure, shortened: as §1
Staphylococcus aureus [3] = assay: Antibacterial activity against methicillin-resistant Staphylococcus aureus MRSA252 after 20 hrs by broth microdilution method; format: functional; settings: MRSA252, 20 h; procedure, shortened: as §1
Staphylococcus aureus [4] = assay: Antibacterial activity against methicillin-sensitive Staphylococcus aureus ATCC 9144 after 20 hrs by broth microdilution method; format: functional; settings: ATCC 9144, 20 h
Procedure, shortened: (§2)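 Broth microdilution in Tryptic Soy Broth, done in triplicate. Growth was read as OD600 after 20 h. MIC is the lowest drug concentration giving OD600 below 0.1.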

Enterococcus faecium = assay: Antibacterial activity against vancomycin-resistant Enterococcus faecium NCTC 12204 after 20 hrs by broth microdilution method; format: functional; settings: NCTC 12204, 20 h; procedure, shortened: as §1
[5] = Cytotoxicity against human HeLa cells assessed as cell viability at 25 uM after 24 hrs by MTT assay; format: cell-based; settings: read-out: Activity
Procedure, shortened: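 HeLa cells, 10000 per well, were grown at 37 °C in 5% CO2 and allowed to settle for 24 h. Compound was then added in triplicate for 24 h of continuous exposure. Viability was read by MTT colorimetry, with absorbance at 570 nm.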

Enterococcus faecalis [6] = assay: Antibacterial activity against vancomycin-sensitive Enterococcus faecalis NCTC 775 after 20 hrs by broth microdilution method; format: functional; settings: NCTC 775, 20 h; procedure, shortened: as §2

| SMILES | MIC (Staphylococcus aureus [1]) [mg/L] | MIC (Enterococcus faecalis [2]) [mg/L] | MIC (Staphylococcus aureus [3]) [mg/L] | MIC (Staphylococcus aureus [4]) [mg/L] | MIC (Enterococcus faecium) [mg/L] | viability at 24 h, 25 µM [5] [%] | MIC (Enterococcus faecalis [6]) [mg/L] |
| --- | --- | --- | --- | --- | --- | --- | --- |
| Cc1nc2ccc(C(=O)Nc3cccc(-c4ccc(-n5c(C)nc6cc(C(=O)NCCCN7CCCC7)ccc65)nc4)c3)cc2[nH]1 | > 128 | > 128 | – | – | – | – | – |
| Cc1nc2cc(C(=O)NCCCN(C)C)ccc2n1-c1ccc(-c2cccc(NC(=O)c3ccc4nc(CCCN(C)C)[nH]c4c3)c2)cn1 | > 128 | 32 to 64 (≈ 48.6 to 97.3 µM) | > 128 | > 128 | 64 (≈ 97.3 µM) | 39 | > 128 |

— ChEMBL document CHEMBL4011643, “Triaryl Benzimidazoles as a New Class of Antibacterial Agents against Resistant Pathogenic Microorganisms” (J Med Chem, 2017)
